Assay results published in ChEMBL document CHEMBL1133137, “Synthesis and biological effects of a new series of 2-amino-3-benzoylthiophenes as allosteric enhancers of A1-adenosine receptor” (Bioorg Med Chem Lett, 2000).

Target: T1, Adenosine receptor A1 (Homo sapiens) (UniProt P30542)
T1 sequence (whole entry): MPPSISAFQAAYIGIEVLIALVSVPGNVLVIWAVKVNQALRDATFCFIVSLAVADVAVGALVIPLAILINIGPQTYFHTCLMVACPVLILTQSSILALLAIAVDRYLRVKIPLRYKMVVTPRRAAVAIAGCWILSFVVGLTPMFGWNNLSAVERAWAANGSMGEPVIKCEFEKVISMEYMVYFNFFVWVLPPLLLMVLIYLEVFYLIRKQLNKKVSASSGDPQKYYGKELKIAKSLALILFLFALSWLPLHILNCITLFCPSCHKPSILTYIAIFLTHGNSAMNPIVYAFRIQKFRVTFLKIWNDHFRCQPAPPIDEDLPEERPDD
Test: Percentage of response to 10 uM of PD-81723 on CHO cells expressing the cloned human A1-adenosine receptor at 10 uM concentration
Assay type: functional, cell-based
Procedure, shortened: (§1)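 CHO cells stably expressing recombinant human A1 receptors (~8000 fmol/mg protein), thawed from low-passage frozen stocks, grown to confluence over 48–72 h in Ham's F-12 with 10% FBS and G-418. Test compound incubated 6 min at 36 °C with 0.05–0.1 nM CPA. Reaction stopped with HCl (final 50 mM). cAMP in acid extracts measured by radioimmunoassay. Reduction normalized to the response to 10 μM PD 81,723.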

Compound	Response
Nc1sc2c(c1C(=O)c1cccc(C(F)(F)F)c1)CCN(CCCc1ccccc1)C2	22%
Nc1sc2c(c1C(=O)c1ccccc1)CCC2	82%
Nc1sc2c(c1C(=O)c1ccccc1)CCCCC2	54%
Nc1sc2c(c1C(=O)c1ccccc1)CCCC2	77%
Nc1sc2c(c1C(=O)c1cccc(C(F)(F)F)c1)CCN(Cc1ccccc1)C2	85%
Cc1sc(N)c(C(=O)c2cccc(C(F)(F)F)c2)c1C	100%

Continued, values first:

Response	Compound
72%	Nc1sc2c(c1C(=O)c1ccc(Cl)cc1)CCCCC2
72%	Nc1sc2c(c1C(=O)c1ccc(Br)cc1)CCC2
92%	Cc1sc(N)c(C(=O)c2ccc(Cl)cc2)c1C
68%	Nc1sc2c(c1C(=O)c1ccc(-c3ccccc3)cc1)CCCC2
68%	Nc1sc2c(c1C(=O)c1ccc(Cl)cc1)CCCCCC2
25%	Nc1sccc1C(=O)c1ccc(Cl)cc1
65%	Nc1sc2c(c1C(=O)c1ccc(F)cc1)CCC2
83%	Nc1sc2c(c1C(=O)c1ccc(F)cc1)CCCC2
71%	COc1ccc(C(=O)c2c(N)sc3c2CCCC3)cc1

Target: T1, Adenosine receptor A1 (Homo sapiens)
Test: Percentage of response to 10 uM of PD-81723 on CHO cells expressing the cloned human A1-adenosine receptor at 0.1 uM
Assay type: functional, cell-based
Procedure, shortened: as §1

Compound	Response
Nc1sc2c(c1C(=O)c1cccc(C(F)(F)F)c1)CCN(CCCc1ccccc1)C2	< 5%
Nc1sc2c(c1C(=O)c1ccc(I)cc1)CCN(C(=O)OCc1ccccc1)C2	< 5%
Nc1sc2c(c1C(=O)c1cccc(C(F)(F)F)c1)CCN(CCc1ccccc1)C2	< 5%

Next, values leading:

Response	Compound
< 5%	Nc1sc2c(c1C(=O)c1ccc(-c3ccccc3)cc1)CCNC2
< 5%	Nc1sc2c(c1C(=O)c1ccc(I)cc1)CCNC2
< 5%	Nc1sc2c(c1C(=O)c1ccc(F)cc1)CCC2
< 5%	Nc1sc2c(c1C(=O)c1ccc(F)cc1)CCCC2
< 5%	COc1ccc(C(=O)c2c(N)sc3c2CCCC3)cc1

Target: T1, Adenosine receptor A1 (Homo sapiens)
Test: The compound was tested for its percentage of response to 10 uM of PD-81723 on CHO cells expressing the cloned human A1-adenosine receptor at 1 uM; change of less than 5% of allosteric enhancement.
Assay type: functional, cell-based
Procedure, shortened: as §1

Compound	Response
Nc1sc2c(c1C(=O)c1ccc(Cl)cc1)CCC2	< 5%

Target: T1, Adenosine receptor A1 (Homo sapiens)
Test: The compound was tested for its percentage of response to 10 uM of PD-81723 on CHO cells expressing the cloned human A1-adenosine receptor at 10 uM concentration; change of less than 5% of allosteric enhancement.
Assay type: functional, cell-based
Procedure, shortened: as §1

Compound	Response
Nc1sc2c(c1C(=O)c1ccc(-c3ccccc3)cc1)CCN(C(=O)OCc1ccccc1)C2	< 5%
Nc1sc2c(c1C(=O)c1ccc(I)cc1)CCN(C(=O)OCc1ccccc1)C2	< 5%

Second part, the compound after the results:

Response	Compound
< 5%	Nc1sc2c(c1C(=O)c1ccc(Cl)cc1)CCC2
< 5%	Nc1sc2c(c1C(=O)c1ccc(Br)cc1)CCNC2
< 5%	Nc1sc2c(c1C(=O)c1ccc(I)cc1)CCNC2

Target: T1, Adenosine receptor A1 (Homo sapiens)
Test: The compound was tested for its percentage of response to 10 uM of PD-81723 on CHO cells expressing the cloned human A1-adenosine receptor at 10 uM concentration; An increase of cAmp content of cells
Assay type: functional, cell-based
Procedure, shortened: as §1

Compound	Response
Nc1sc2c(c1C(=O)c1cccc(C(F)(F)F)c1)CCN(CCc1ccccc1)C2	Increased cAMP

Target: T1, Adenosine receptor A1 (Homo sapiens)
Test: The compound was tested for its percentage of response to 10 uM of PD-81723 on CHO cells expressing the cloned human A1-adenosine receptor at 0.1 uM concentration; change of less than 5% of allosteric enhancement.
Assay type: functional, cell-based
Procedure, shortened: as §1

Compound	Response
Nc1sc2c(c1C(=O)c1ccc(Br)cc1)CCNC2	< 5%

Target: T1, Adenosine receptor A1 (Homo sapiens)
Test: The compound was tested for its percentage of response to 10 uM of PD-81723 on CHO cells expressing the cloned human A1-adenosine receptor at 1 uM concentration; change of less than 5% of allosteric enhancement.
Assay type: functional, cell-based
Procedure, shortened: as §1

Compound	Response
Nc1sc2c(c1C(=O)c1ccc(I)cc1)CCN(C(=O)OCc1ccccc1)C2	< 5%
Nc1sc2c(c1C(=O)c1cccc(C(F)(F)F)c1)CCN(CCc1ccccc1)C2	< 5%

More lines, now with the values ahead:

Response	Compound
< 5%	Nc1sc2c(c1C(=O)c1ccc(-c3ccccc3)cc1)CCNC2
< 5%	Nc1sc2c(c1C(=O)c1ccc(Br)cc1)CCNC2
< 5%	Nc1sc2c(c1C(=O)c1ccc(I)cc1)CCNC2

Target: T1, Adenosine receptor A1 (Homo sapiens)
Test: Percentage of response to 10 uM of PD-81723 on CHO cells expressing the cloned human A1-adenosine receptor at 1 uM concentration
Assay type: functional, cell-based
Procedure, shortened: as §1

Compound	Response
Nc1sc2c(c1C(=O)c1ccc(-c3ccccc3)cc1)CCN(C(=O)OCc1ccccc1)C2	6%
Nc1sc2c(c1C(=O)c1cccc(C(F)(F)F)c1)CCN(CCCc1ccccc1)C2	7%
Nc1sc2c(c1C(=O)c1ccccc1)CCC2	29%
Nc1sc2c(c1C(=O)c1ccccc1)CCCCC2	29%
Nc1sc2c(c1C(=O)c1ccccc1)CCCC2	48%
Nc1sc2c(c1C(=O)c1cccc(C(F)(F)F)c1)CCN(Cc1ccccc1)C2	41%
Cc1sc(N)c(C(=O)c2cccc(C(F)(F)F)c2)c1C	40%

The remaining lines, values ahead:

Response	Compound
32%	Nc1sc2c(c1C(=O)c1ccc(Cl)cc1)CCN(CCc1ccccc1)C2
42%	Nc1sc2c(c1C(=O)c1ccc(Cl)cc1)CCCCC2
53%	Nc1sc2c(c1C(=O)c1ccc(Br)cc1)CCC2
52%	Cc1sc(N)c(C(=O)c2ccc(Cl)cc2)c1C
79%	Nc1sc2c(c1C(=O)c1ccc(-c3ccccc3)cc1)CCCC2
39%	Nc1sc2c(c1C(=O)c1ccc(Cl)cc1)CCCCCC2
8%	Nc1sccc1C(=O)c1ccc(Cl)cc1
43%	Nc1sc2c(c1C(=O)c1ccc(F)cc1)CCC2
43%	Nc1sc2c(c1C(=O)c1ccc(F)cc1)CCCC2
44%	COc1ccc(C(=O)c2c(N)sc3c2CCCC3)cc1

Target: T1, Adenosine receptor A1 (Homo sapiens)
Test: Percentage of response to 10 uM of PD-81723 on CHO cells expressing the cloned human A1-adenosine receptor at 0.1 uM concentration
Assay type: functional, cell-based
Procedure, shortened: as §1

Compound	Response
Nc1sc2c(c1C(=O)c1ccc(-c3ccccc3)cc1)CCN(C(=O)OCc1ccccc1)C2	14%
Nc1sc2c(c1C(=O)c1ccccc1)CCC2	35%
Nc1sc2c(c1C(=O)c1ccccc1)CCCC2	16%
Nc1sc2c(c1C(=O)c1cccc(C(F)(F)F)c1)CCN(Cc1ccccc1)C2	18%
Cc1sc(N)c(C(=O)c2cccc(C(F)(F)F)c2)c1C	13%

The remaining lines, values ahead:

Response	Compound
58%	Nc1sc2c(c1C(=O)c1ccc(Cl)cc1)CCN(CCc1ccccc1)C2
25%	Nc1sc2c(c1C(=O)c1ccc(Cl)cc1)CCCCC2
31%	Nc1sc2c(c1C(=O)c1ccc(Br)cc1)CCC2
30%	Cc1sc(N)c(C(=O)c2ccc(Cl)cc2)c1C
14%	Nc1sc2c(c1C(=O)c1ccc(-c3ccccc3)cc1)CCCC2
24%	Nc1sc2c(c1C(=O)c1ccc(Cl)cc1)CCCCCC2
7%	Nc1sccc1C(=O)c1ccc(Cl)cc1

Target: T1, Adenosine receptor A1 (Homo sapiens)
Test: Percentage of response to 10 uM of PD-81723 on CHO cells expressing the cloned human A1-adenosine receptor at 10 uM; An increase of cAmp content of cells
Assay type: functional, cell-based
Procedure, shortened: as §1

Compound	Response
Nc1sc2c(c1C(=O)c1ccc(-c3ccccc3)cc1)CCNC2	Increased cAMP
Nc1sc2c(c1C(=O)c1ccc(Cl)cc1)CCN(CCc1ccccc1)C2	Increased cAMP

Target: T1, Adenosine receptor A1 (Homo sapiens)
Test: The compound was tested for its percentage of response to 10 uM of PD-81723 on CHO cells expressing the cloned human A1-adenosine receptor at 0.1 uM concentration; An increase of cAmp content of cells
Assay type: functional, cell-based
Procedure, shortened: as §1

Compound	Response
Nc1sc2c(c1C(=O)c1ccccc1)CCCCC2	Increased cAMP

Target: T1, Adenosine receptor A1 (Homo sapiens)
Test: Percent response to 10 uM PD-81723 on CHO cells expressing human A1-adenosine receptor at 0.1 uM; An increase of cAmp content of cells
Assay type: functional, cell-based
Procedure, shortened: as §1

Compound	Response
Nc1sc2c(c1C(=O)c1ccc(Cl)cc1)CCC2	Increased cAMP
